Experimental data taken from ChEMBL document CHEMBL1125014, “Synthesis and structure-activity relationships of new 9-N-alkyl derivatives of 9(S)-erythromycylamine” (1990).
≈ marks a conversion by molar mass, not a printed value.

How the values were obtained:
Staphylococcus aureus [1] = experiment: MIC value measured against staphylococcus aureus X1; format: functional
Mus musculus [2] = experiment: ED50 value was measured by sc administration against streptococcus pneumoniae infection in mice (in vivo, in experiment 1); format: functional
How it was run: (§1)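 Infected mice were dosed orally or subcutaneously at 1 and 5 h postinfection, 0.25 mL of antibiotic solution in 10% aqueous ethanol per dose. Tartaric acid was added where needed for solubility. Several dose concentrations were tested to give the ED50.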

Streptococcus pneumoniae [3] = experiment: Effective dose against mice infected with streptococcus pneumoniae after peroral administration (in vivo); format: functional; conditions: in Mus musculus, po
Rattus norvegicus [4] = organism: Rattus norvegicus; experiment: Fluid concentration in liver tissue was determined in rats at 0.5 h; format: functional
How it was run: (§2)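 Rats were gavaged at 20 mg/kg and tissues sampled 0.5–6 h after dosing. Drug was assayed microbiologically with Micrococcus luteus seeded in Antibiotic Media 1. Zone sizes were read against each compound's own standard curve. Values are the mean of three rats per time point, in μg/g.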

Haemophilus influenzae = experiment: MIC value was measured against haemophilus influenzae CL; format: functional
Rattus norvegicus [5] = organism: Rattus norvegicus; experiment: Fluid concentration in lung tissue was determined in rats at 4 h; format: functional
How it was run: (§3)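 Rats dosed by gavage at 20 mg/kg; lung, liver, kidney, urine and serum sampled at 0.5, 1, 2, 4 and 6 h after dosing. Antibiotic measured by microbiological assay with Micrococcus luteus seeded in Antibiotic Medium 1. Zone sizes were read against the standard curve for the same compound. Each value is the average of three rats per time point.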

Rattus norvegicus [6] = experiment: Plasma concentration in rats was determined by oral administration, 20 mg/kg at 4 hr; format: functional, organism-based; set-up: dose 20 mg/kg
How it was run: (§4)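 Peripheral plasma antibiotic levels in rats given 20 mg/kg orally or subcutaneously. Plasma was sampled at timed points after dosing. Levels were measured by microbiological agar assay with Micrococcus luteus seeded in Antibiotic Media 1, reading zone sizes, and were calculated from a standard curve for the appropriate compound. Each value is the average of three rats per time point, in μg/mL.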

Rattus norvegicus [7] = organism: Rattus norvegicus; experiment: Fluid concentration in liver tissue was determined in rats at 1 h; format: functional; how it was run: as §3
Mus musculus [8] = experiment: Plasma concentration of compound in mice by oral administration, 20 mg/kg at 4 hr; format: functional, organism-based; set-up: dose 20 mg/kg
How it was run: as §4, with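 “mice after a” for “rats given”, “oral dose,” for “orally or subcutaneously. Plasma was”, “administration.” for “dosing.”, “five mice” for “three rats”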

Streptococcus pneumoniae [9] = experiment: MIC value measured against streptococcus pneumoniae Park1; format: functional
Mus musculus [10] = experiment: ED50 value was measured by sc administration against staphylococcus aureus infection in mice (in vivo, in experiment 1); format: functional; how it was run: as §1
Rattus norvegicus [11] = organism: Rattus norvegicus
Mus musculus [12] = experiment: Plasma concentration in mice was determined by subcutaneous administration, 20 mg/kg at 4 hr; format: functional, organism-based; set-up: dose 20 mg/kg
How it was run: (§5)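 Mice given 20 mg/kg orally or subcutaneously; peripheral plasma sampled at 5, 20 and 40 min and at 1, 2 and 4 h after dosing. Microbiological assay used Micrococcus luteus seeded in Antibiotic Medium 1, with zone sizes converted by the compound's own standard curve. Each value is the average of five mice per time point.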

Mus musculus [13] = organism: Mus musculus
Rattus norvegicus [14] = organism: Rattus norvegicus; experiment: Fluid concentration in lung tissue was determined in rats at 1 h; format: functional; how it was run: as §3
[15] = test system: Staphylococcus epidermidis; experiment: microbe, parasite or virus in culture; format: functional
Rattus norvegicus [16] = organism: Rattus norvegicus; experiment: Fluid concentration in urine was determined in rats at 4 hr; format: functional; how it was run: as §3
Rattus norvegicus [17] = organism: Rattus norvegicus; experiment: Fluid concentration in lung tissue was determined in rats at 2 h; format: functional; how it was run: as §3
Mus musculus [18] = experiment: ED50 value was measured by po administration against staphylococcus aureus infection in mice (in vivo, in experiment 3); format: functional; conditions: Mus musculus, po; read-out: ED50
Mus musculus [19] = experiment: Plasma concentration in mice was determined by subcutaneous administration, 20 mg/kg at 20 min; format: functional, organism-based; set-up: dose 20 mg/kg; how it was run: as §5
Mus musculus [20] = experiment: ED50 value was measured by po administration against streptococcus pyogenes infection in mice (in vivo, in experiment 1); format: functional; how it was run: as §1
Mus musculus [21] = experiment: Plasma concentration in mice was determined by subcutaneous administration, 20 mg/kg at 5 min; format: functional, organism-based; set-up: dose 20 mg/kg; how it was run: as §5
Rattus norvegicus [22] = organism: Rattus norvegicus; experiment: Fluid concentration in kidney tissue was determined in rats at 2 hr; format: functional; how it was run: as §2
Mus musculus [23] = experiment: ED50 value was measured by sc administration against streptococcus pneumoniae infection in mice (in vivo, in experiment 3); format: functional; conditions: Mus musculus, sc; read-out: ED50
Streptococcus pyogenes [24] = experiment: MIC value measured against streptococcus pyogenes C203; format: functional
Streptococcus pyogenes [25] = experiment: Effective dose against mice infected with streptococcus pyogenes after peroral administration (in vivo); format: functional; conditions: in Mus musculus, po
Mus musculus [26] = experiment: Plasma concentration in mice was determined by subcutaneous administration, 20 mg/kg at 1 hr; format: functional, organism-based; set-up: dose 20 mg/kg; how it was run: as §5
Mus musculus [27] = experiment: ED50 value was measured by po administration against staphylococcus aureus infection in mice (in vivo, in experiment 1); format: functional; how it was run: as §1
Mus musculus [28] = experiment: ED50 value was measured by sc administration against staphylococcus aureus infection in mice (in vivo, in experiment 3); format: functional; conditions: Mus musculus, sc; read-out: ED50
Mus musculus [29] = experiment: Plasma concentration in mice was determined by subcutaneous administration, 20 mg/kg at 40 min; format: functional, organism-based; set-up: dose 20 mg/kg; how it was run: as §5
Staphylococcus aureus [30] = experiment: Effective dose against mice infected with Staphylococcus aureus after peroral administration (in vivo); format: functional; conditions: in Mus musculus, po
Mus musculus [31] = experiment: Plasma concentration in mice was determined by subcutaneous administration, 20 mg/kg at 2 hr; format: functional, organism-based; set-up: dose 20 mg/kg; how it was run: as §5
Mus musculus [32] = experiment: ED50 value was measured by po administration against streptococcus pneumoniae infection in mice (in vivo, in experiment 3); format: functional; conditions: Mus musculus, po; read-out: ED50
Rattus norvegicus [33] = experiment: Plasma concentration in rats was determined by oral administration, 20 mg/kg at 40 min; format: functional, organism-based; set-up: dose 20 mg/kg; how it was run: as §4
Rattus norvegicus [34] = organism: Rattus norvegicus; experiment: Fluid concentration in lung tissue was determined in rats at 6 h; format: functional; how it was run: as §3
Mus musculus [35] = experiment: ED50 value was measured by po administration against streptococcus pneumoniae infection in mice (in vivo, in experiment 1); format: functional; how it was run: as §1
Rattus norvegicus [36] = organism: Rattus norvegicus; remark: listed apart in the source
Mus musculus [37] = experiment: ED50 value was measured by po administration against streptococcus pyogenes infection in mice (in vivo, in experiment 3); format: functional; conditions: Mus musculus, po; read-out: ED50
Mus musculus [38] = experiment: ED50 value was measured by sc administration against streptococcus pyogenes infection in mice (in vivo, in experiment 1); format: functional; how it was run: as §1
Rattus norvegicus [39] = organism: Rattus norvegicus; experiment: Fluid concentration in lung tissue was determined in rats at 0.5 h; format: functional; how it was run: as §3

## CC[C@H]1OC(=O)[C@H](C)[C@@H](O[C@H]2C[C@@](C)(OC)[C@@H](O)[C@H](C)O2)[C@H](C)[C@@H](O[C@@H]2O[C@H](C)C[C@H](N(C)C)[C@H]2O)[C@](C)(O)C[C@@H](C)C(=O)[C@H](C)[C@@H](O)[C@]1(C)O [ERYTHROMYCIN]
Staphylococcus aureus [1]
  MIC: 0.12 µg/mL (≈ 0.164 µM)
Mus musculus [2]
  ED50: 2.7 mg/kg
Streptococcus pneumoniae [3]
  ED50: 44 mg/kg
Rattus norvegicus [4]
  Activity: 0.15 µg/mL
Haemophilus influenzae
  MIC: 1 µg/mL (≈ 1.36 µM)
Rattus norvegicus [5]
  Activity: 0.03 µg/mL
Rattus norvegicus [6]
  Plasma concentration: 0.02 µg/mL
Rattus norvegicus [7]
  Activity: 0.03 µg/mL
Mus musculus [8]
  Plasma concentration: 0 µg/mL
Streptococcus pneumoniae [9]
  MIC: 0.008 µg/mL (≈ 0.0109 µM)
Mus musculus [10]
  ED50: 1.6 mg/kg
Rattus norvegicus [11]
  Plasma concentration: 0.11 µg/mL
Mus musculus [12]
  Plasma concentration: 0 µg/mL
Mus musculus [13]
  Plasma concentration: 0.01 µg/mL
Rattus norvegicus [14]
  Activity: 0.4 µg/mL
[15]
  MIC: 0.06 µg/mL (≈ 0.0818 µM)
Rattus norvegicus [16]
  Activity: 8.8 µg/mL
Rattus norvegicus [17]
  Activity: 0.04 µg/mL
Mus musculus [18]
  ED50: 71 mg/kg
Mus musculus [19]
  Plasma concentration: 5.96 µg/mL
Mus musculus [20]
  ED50: 18 mg/kg
Mus musculus [21]
  Plasma concentration: 5.84 µg/mL
Rattus norvegicus [22]
  Activity: 0 µg/mL
Mus musculus [23]
  ED50: 3.5 mg/kg
Streptococcus pyogenes [24]
  MIC: 0.015 µg/mL (≈ 0.0204 µM)
Streptococcus pyogenes [25]
  ED50: 21 mg/kg
Mus musculus [26]
  Plasma concentration: 4.26 µg/mL
Mus musculus [27]
  ED50: 15 mg/kg
Mus musculus [28]
  ED50: 4.1 mg/kg
Mus musculus [29]
  Plasma concentration: 4.36 µg/mL
Staphylococcus aureus [30]
  ED50: 41 mg/kg
Mus musculus [31]
  Plasma concentration: 0.01 µg/mL
Mus musculus [32]
  ED50: > 100 mg/kg
Rattus norvegicus [33]
  Plasma concentration: 0.11 µg/mL
Rattus norvegicus [34]
  Activity: 0.04 µg/mL
Mus musculus [35]
  ED50: 14 mg/kg
Rattus norvegicus [36]
  Plasma concentration: 0.48 µg/mL
Mus musculus [37]
  ED50: 12 mg/kg
Mus musculus [38]
  ED50: 2.5 mg/kg
Rattus norvegicus [39]
  Activity: 1 µg/mL
